High-throughput results from PubChem.
TRPC6 act: mouse TRPC6 channel activation. Q61143. HEK293-TRPC6 membrane potential dye fluorescence; hits give high values. B-score at 10 µM. 0.13% of 310,000 active;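 active = B-score of the integrated fluorescence ratio above library mean plus 3 SD, and starting fluorescence ratio within library mean plus 5 SD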;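 note: higher score means more depolarization so channel activation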
Target sequence (Q61143 whole entry, looked up): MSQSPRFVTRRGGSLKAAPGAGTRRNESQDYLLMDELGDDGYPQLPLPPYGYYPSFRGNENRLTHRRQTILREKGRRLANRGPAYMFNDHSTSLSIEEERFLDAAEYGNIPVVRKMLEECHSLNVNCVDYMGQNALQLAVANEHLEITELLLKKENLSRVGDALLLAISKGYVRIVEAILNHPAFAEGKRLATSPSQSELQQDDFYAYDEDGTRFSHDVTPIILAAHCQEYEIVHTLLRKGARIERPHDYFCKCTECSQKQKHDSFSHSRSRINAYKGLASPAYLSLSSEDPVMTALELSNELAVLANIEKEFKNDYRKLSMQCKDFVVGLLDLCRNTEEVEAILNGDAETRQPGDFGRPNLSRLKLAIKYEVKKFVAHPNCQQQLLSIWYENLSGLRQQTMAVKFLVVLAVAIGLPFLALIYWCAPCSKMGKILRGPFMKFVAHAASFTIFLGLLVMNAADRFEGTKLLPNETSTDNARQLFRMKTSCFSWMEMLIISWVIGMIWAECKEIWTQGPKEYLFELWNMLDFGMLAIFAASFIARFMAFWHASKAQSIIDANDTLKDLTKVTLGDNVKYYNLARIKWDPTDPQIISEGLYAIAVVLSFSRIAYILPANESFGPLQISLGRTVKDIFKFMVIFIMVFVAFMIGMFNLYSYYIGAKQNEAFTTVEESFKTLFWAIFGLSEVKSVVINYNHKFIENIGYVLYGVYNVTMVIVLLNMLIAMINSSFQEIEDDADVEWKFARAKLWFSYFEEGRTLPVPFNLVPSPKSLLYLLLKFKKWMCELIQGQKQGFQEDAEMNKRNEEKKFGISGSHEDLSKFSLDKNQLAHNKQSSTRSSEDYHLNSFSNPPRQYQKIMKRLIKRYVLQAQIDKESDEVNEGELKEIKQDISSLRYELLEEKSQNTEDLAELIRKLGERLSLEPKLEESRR
TRPC6 inh: inhibitors of mouse TRPC6 channel; Q61143; HEK293-TRPC6, membrane potential dye, ACh-evoked depolarization; hits give low values; B-score at 10 µM; 1.1% of 310,000 active;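 active = B-score under library mean minus 3 SD, initial fluorescence not abnormally high, positive integrated signal ratio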;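 note: B-score derived from integrated fluorescence ratio over the kinetic read; more negative B-score means stronger inhibition of depolarization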
TRPC4 block: TRPC4 (mouse) channel inhibition; Q9QUQ5; HEK293 TRPC4beta/mu-opioid, DAMGO-evoked Fluo4 calcium flux; hits give low values; B-score at 10 µM; 0.39% of 300,000 active;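 active = B-score over 3 SD under the library average, no early fluorescence shift, positive overall ratio signal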
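Signal: kinetic Fluo4 fluorescence imaging of calcium influx. Material: stable TRPC4beta/mu-opioid receptor HEK293 cells. Probe or stimulus: DAMGO in two steps, submaximal then maximal.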
TRPC4 act: TRPC4 (mouse) channel activation | 0.49% of 310,000 active | B-score at 10 µM | HEK293 TRPC4beta/mu-opioid, Fluo4 calcium fluorescence; hits give high values;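 active = B-score above 5 SD of library B-scores, and initial fluorescence ratio not above library mean plus 5 SD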;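 note: positive B-score marks a calcium rise read as TRPC4 activation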
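Assay system: HEK293 cells stably co-expressing mouse TRPC4beta and mu-opioid receptor / Timing: Fluo4 dye loading 45 min at room temperature, 110 s recording / Signal: Fluo4 calcium-sensitive dye fluorescence, kinetic, 1 Hz baseline / Read-out: integrated baseline-normalised fluorescence ratio, converted to per-well B score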
TRPC4 potent: allosteric potentiators of mouse TRPC4 channel | Q9QUQ5 | HEK293 TRPC4beta/mu-opioid, DAMGO EC20, Fluo-4 Ca2+ flux; hits give high values | B-score at 10 µM | 0.42% of 310,000 active | AID 2227;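 active = B-score of calcium response area above 5 SD of library B-scores, with initial fluorescence ratio within 5 SD of library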;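 note: B-score of integrated fluorescence ratio over time as area under calcium response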
An asterisk follows results filed as active; i = inactive. Most compounds without a hit are left out; they make up all but 2.3% or so of the library.

SMILES	TRPC6 act	TRPC6 inh	TRPC4 block	TRPC4 act	TRPC4 potent
CCCc1noc2c1/C(=N\O)CC(CC(C)SCC)C2 (stereo not given)	i	i	-6*	i	i
Cc1cccc(-n2nc(C)c3c(C(=O)O)cc(-c4cccs4)nc32)c1	i	i	-6*	i	i
COc1ccc(C(=O)NC(=S)NNC(=O)c2c(-c3ccccc3)noc2C)cc1OC	i	i	i	85*	i
Cc1cc(OCCN2CCCC2)ccc1[N+](=O)[O-]	i	i	i	i	30*
CC1(c2nnc(-c3cccc(Cl)c3)o2)CC(c2ccc(F)cc2)=NO1 (stereo not given)	i	i	i	i	i
Cc1cc(C)nc(/N=C(\N)Nc2ccc(OCCC(C)C)cc2)n1	i	i	i	51*	i
CN(C)S(=O)(=O)N1CCCN(S(=O)(=O)N(C)C)CC1	i	i	i	i	i
CCN(C(=O)c1c(-c2ccccc2Cl)noc1C)C1CCCCC1	i	i	-6*	i	i
CC1(C(=O)NC(=S)NNC(=O)c2ccncc2)CCCCC1	i	i	i	97*	i
O=C1CC(c2ccc(F)cc2)CC(O)=C1C=NCCN1CCNCC1 (stereo not given)	i	i	i	i	i
Cc1[nH]c2ccc(Br)cc2c(=O)c1CN1CCCCC1	i	i	i	i	10*
CC1CC(C)CN(CCC(=O)Nc2ccc(Br)cc2)C1 (stereo not given)	i	i	i	44*	i
COc1ccc(CNC(=O)CN(C(=O)CCC(=O)Nc2ccccn2)c2ccc3c(c2)OCO3)cc1	i	i	i	i	i
Cc1cc(O)cc(=O)n1Cc1ccccc1	i	i	i	i	i
COc1ccc(Nc2c3c(nc4ccccc24)CCC3)c(OC)c1	i	i	-5*	i	i
CCOC(=O)C1(CC2CC2)CCN(Cc2cn[nH]c2-c2cccc(F)c2)CC1	i	i	i	i	i
O=C(O)c1ccc(N/N=C/c2c[nH]c3ccccc23)cc1	i	-5.2*	i	i	i
CCOC(=O)C1(CC2CC2)CCN(Cc2ccc3cccc(F)c3n2)CC1	i	i	-8*	45*	i
CCc1cc(=O)oc2c(CNCc3ccccc3F)c(O)c(Cl)cc12	i	i	i	i	17*
CN1C2C=C(N(CCc3ccccc3)C(=O)c3ccc(Cl)cc3)CC1CC2 (stereo not given)	i	i	i	99*	i
COC(=O)c1ccc(CSc2nc3ccccc3c(=O)n2C)o1	i	i	i	i	i
CCCCN(CC)CCNC(=O)c1cc2c(=O)n(C)c3ccccc3c2n1C	i	i	i	67*	14*
COc1ccccc1/C=C/C1(C(=O)NC2CCCC2)CC(=O)N1c1ccccc1 (stereo not given)	i	i	i	i	i
CN1C(=O)CSC1=Nc1ccc(Br)cc1	i	i	i	i	i
CCOC(=O)c1nc2c(=O)n(C)c(=O)n(C)c2n(C)c1=O	i	i	i	i	i
Clc1ccccc1OCCCCN1CCNCC1	i	i	i	i	12*
CSc1ncccc1C(=O)NNc1cc(Cl)ccc1Cl	i	i	i	i	i
CCNC(=O)n1nccc1C(C)Oc1ccc(Cl)cc1 (stereo not given)	i	i	i	i	i
COc1ccccc1OCC(=O)NCC1CCCN(Cc2cnn(C)c2C)C1 (stereo not given)	i	i	i	i	i
